# Test system: HeLa
# Assay: Cytotoxicity against human HeLa cells after 72 hrs by MTT assay
# Type: cell-based
# Settings: not given
# Outline: (§1)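 Each cell line exposed to compounds over a 12-point concentration curve in triplicate for 72 h; viability read by MTT, IC50 determined.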
row,Structure (SMILES),IC50 [nM]
1,O=C(O)CCc1cccc2c1B(O)OC2,> 100000

# Test system: not listed separately
# Assay: Solubility of the compound in water at pH 7
# Type: physicochemical
# Settings: not given
row,solubility [µg/mL],Structure (SMILES)
1,750,O=C(O)CCc1cccc2c1B(O)OC2

# Test system: Plasmodium falciparum
# Assay: Antimalarial activity against Plasmodium falciparum W2 infected in human erythrocytes assessed as reduction of parasitemia after 48 hrs by flow cytometry
# Type: functional, organism-based
# Settings: W2, 48 h
# Outline: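 Erythrocytic-stage W2 parasites cultured in human erythrocytes in RPMI-1640 with 10% human serum or 0.5% Albumax; sorbitol-synchronized to ring stage. Serial dilutions from 10 mM stocks; 2% hematocrit, 1% parasitemia, 3% O2/5% CO2/N2, 48 h.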
row,Structure (SMILES),IC50 [nM]
1,O=C(O)CCc1cccc2c1B(O)OCC2,> 5000
2,CC(C)(Cc1cccc2c1B(O)OC2)C(=O)O,> 5000
3,N#CCCc1cccc2c1B(O)OC2,1020
4,O=C(O)CCc1cccc2c1COB2O,> 5000
5,O=C(O)CCc1ccc2c(c1)COB2O,2890
6,NC(=O)CCc1cccc2c1B(O)OC2,1300
7,CN(CC(=O)O)c1cccc2c1B(O)OC2,> 5000
8,CN(C)C(=O)CCc1cccc2c1B(O)OC2,> 5000
9,CC1(C)OB(O)c2c(CCC(=O)O)cccc21,> 5000
10,CC(=O)CCc1cccc2c1B(O)OC2,2720
11,O=C(O)CCCCc1cccc2c1B(O)OC2,2010
12,O=C(O)CNc1cccc2c1B(O)OC2,950

# Now those with a lower IC50, led by results:
row,IC50 [nM],Structure (SMILES)
1,320,COC(=O)CCc1cccc2c1B(O)OC2
2,460,O=C(O)COc1cccc2c1B(O)OC2
3,620,O=C(O)CCCc1cccc2c1B(O)OC2
4,520,NCCCc1cccc2c1B(O)OC2
5,120,O=C(O)CCc1ccc2c(c1)B(O)OC2
6,160,OB1OCc2cccc(CCc3nn[nH]n3)c21
7,460,O=C(CCc1cccc2c1B(O)OC2)NS(=O)(=O)C1CC1
8,26,O=C(O)CCc1cccc2c1B(O)OC2

# Test system: Jurkat
# Assay: Cytotoxicity against human Jurkat cells after 72 hrs by MTT assay
# Type: cell-based
# Settings: not given
# Outline: as §1
row,Structure (SMILES),IC50 [nM]
1,O=C(O)CCc1cccc2c1B(O)OC2,60500

# Source: ChEMBL document CHEMBL1641498, “Synthesis and structure-activity relationships of novel benzoxaboroles as a new class of antimalarial agents” (Bioorg Med Chem Lett, 2011)
